H69AR inhibit = proliferation blockers of H69AR lung cancer cells, primary screen, cell-based, human, 86K library; H69AR lung tumor viability, ATP luminescence, 72 h; active compounds read low; viability, % at 10 µM; hit rate 6% among 85,000; AID 598, 2007;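 active = viability at or below 40%; inactive = viability above 40%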;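 also: multidrug resistant small cell line overexpressing MRP-1 efflux transporter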
Fibroblast inh = antiproliferative effect on LL 47 fibroblasts – human, LL 47 cells, CellTiter-Glo luminescence, primary screen | LL 47 human lung fibroblast viability, ATP luminescence; active compounds read low | viability, % at 10 µM | hit rate 1.1% among 85,000 | AID 719, 2007;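 active = viability at or below 50% in the single dose screen; inactive = viability above 50%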;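 also: compound exposure lasted 72 h before the ATP readout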
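Material: human LL 47 lung fibroblast cells; quantity: 1,150 cells/well; medium: IMEM plus 15% FBS; doses: 0.1% DMSO in all compound wells; timing: overnight attachment after seeding, then 72 h compound exposure at 37 °C; detection: CellTiter-Glo luminescence; measure: % viability of median cell-only signal; controls: cell-only wells, no compound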
HUVEC prolif 384 = inhibitors of HUVEC proliferation, primary screen, cell-based, 384-well; viability, % at 10 µM (by protocol); AID 648, 2007; hit rate 1.1% among 86,000; CellTiter-Glo luminescence, 72 h; active compounds read low;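 active = viability at or below 30%; inactive = viability above 30%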
HCT116 PTEN-null = growth suppression of PTEN-null HCT116, primary screen, cell-based, CellTiter-Glo; HCT116 PTEN-null viability, 60 h; active compounds read low; hit rate 1.2% among 140,000; viability, % at 10 µM;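 active = viability at or below a set limit, 4 SD under the median of all tested compounds, cut at about 3.7% in these data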;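 also: PTEN knockout HCT116 line with beta catenin targeted HCT116 as companion control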
HCT116 bCat-KO = primary screen for growth suppressors in beta-catenin knockout HCT116 cells (colon tumor, human) | viability, % at 10 µM | hit rate 1.5% among 140,000 | AID 818, 2007 | HCT116 beta-catenin knockout viability, CellTiter-Glo, 60 h; active compounds read low;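 active = viability at or under a set limit, the compound median less 4 SD, cut at about 6% in these data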
Each line names hits and unclear results; the compound was inactive in the other large screens. Many of the other results were omitted from the sample, so hits are more common in it than they were.

COC(=O)c1ccccc1CCC(C)=O	H69AR inhibit 24
O=C(Cc1ccccc1)Nc1ccc2oc(-c3cccnc3)nc2c1	none
Cc1cc(NC(=O)CSc2ccc(-c3nc4cc(C)c(C)cc4[nH]3)cn2)no1	none
CCC(C)NC(=O)c1c(N)n(/N=C/c2ccccn2)c2nc3ccccc3nc12 (configuration not stated)	H69AR inhibit 11, HUVEC prolif 384 12
CCc1ccc(Nc2cc(=O)n(C3CCCCC3)c(=O)[nH]2)cc1	H69AR inhibit 16
Cc1ccc(Nc2nc(Nc3ccc(C)cc3)nc(SC3=NCCS3)n2)cc1	H69AR inhibit 11, HCT116 PTEN-null 3.5, HCT116 bCat-KO 4.2
Cc1ccccc1NC(=O)N(CCc1nc2ccccc2[nH]1)Cc1ccccc1	H69AR inhibit 16
CC1CCN(c2cc(N3CCOCC3)c([N+](=O)[O-])cc2F)CC1	none (no result: H69AR inhibit, Fibroblast inh, HUVEC prolif 384)
CCSc1nc2ccccc2n1CC(N)=O	none
CC(=O)Oc1c(Cl)c(N2CCOCC2)c(OC(C)=O)c2ccccc12	H69AR inhibit 1.9
C#CCSc1nnc(-c2sc(-c3ccccc3)nc2C)n1C	none (no result: H69AR inhibit, Fibroblast inh, HUVEC prolif 384)
CCN(CC)S(=O)(=O)c1ccc(OC)c(NC(=O)C(Cc2ccccc2)N2C(=O)c3ccccc3C2=O)c1 (configuration not stated)	none (no result: H69AR inhibit, Fibroblast inh, HUVEC prolif 384)
O=C1c2sc3nc4ccccc4n3c2C(=O)N1c1ccccc1Cl	H69AR inhibit 2.9
CCc1nnc(NC(=O)CSc2nccn2-c2cc(C)cc(C)c2)s1	H69AR inhibit 22
CCOC(=O)c1c(C)[nH]c(C(=O)COC(=O)c2ccccc2NC(=O)c2ccco2)c1C	H69AR inhibit 18
CC1(C)CC1C(=O)Nc1ccc([N+](=O)[O-])cc1Br (configuration not stated)	none (no result: H69AR inhibit, Fibroblast inh, HUVEC prolif 384)
CCN1CCN(c2cc(N3CCc4ccccc4C3)c(F)cc2[N+](=O)[O-])CC1	HCT116 PTEN-null 0.5, HCT116 bCat-KO 1.0 (no result: H69AR inhibit, Fibroblast inh, HUVEC prolif 384)
O=C1C=C(Nc2ccc(Cl)cc2)CC(c2ccco2)C1 (configuration not stated)	H69AR inhibit 26
CCc1ccccc1NC(=O)CSc1nnc([C@@H]2CCCN2C(=O)OC(C)(C)C)o1	H69AR inhibit 2.1
Nc1[nH]n2c(=O)cc(-c3ccccc3)nc2c1N=Nc1ccccc1	HCT116 bCat-KO 3.7 (no result: H69AR inhibit, Fibroblast inh, HUVEC prolif 384)
N#Cc1nc(-c2ccc(OCc3ccccc3)cc2)oc1NCCCn1ccnc1	H69AR inhibit 6.5, HUVEC prolif 384 5.8
C=CCc1ccc(OCC(O)CN2CCCCC2)c(OC)c1 (configuration not stated)	none
CCOC(=O)c1[nH]c(COC(=O)c2ccccc2NC(=O)c2ccco2)c(C(=O)OCC)c1C	H69AR inhibit 8.5
Cc1ccc(-n2c(SCC(=O)Nc3cccc(S(N)(=O)=O)c3)nc3ccccc32)cc1	none (no result: H69AR inhibit, Fibroblast inh, HUVEC prolif 384)
COc1ccccc1N(C)S(=O)(=O)c1ccc(C(=O)OCC(=O)c2c[nH]c3ccccc23)cc1	none (no result: H69AR inhibit, Fibroblast inh, HUVEC prolif 384)
C(=N\Nc1nc(Nc2ccccc2)nc(N2CCOCC2)n1)/c1c[nH]c2ccccc12	none (no result: H69AR inhibit, Fibroblast inh, HUVEC prolif 384)
CCOC(=O)N1CCN(C(=O)C2CCN(Cc3cccc(OCc4ccccc4)c3)CC2)CC1	none (no result: H69AR inhibit, Fibroblast inh, HUVEC prolif 384)
CC(C)c1ccc(NC(=O)COc2ccc(F)cc2C(=O)c2cnn(-c3ccccc3)c2)cc1	none (no result: H69AR inhibit, Fibroblast inh, HUVEC prolif 384)
COc1ccc(-c2cn3cc(C)ccc3n2)cc1OC	H69AR inhibit 39
CCOC(=O)c1cnc2ccc(OCC)cc2c1N1CCN(c2ccccc2OC)CC1	H69AR inhibit 29
O=C1CC(c2ccsc2)c2cc3c(cc2N1)OCCO3 (configuration not stated)	H69AR inhibit 27
CCCC1(c2ccccc2)NC(=O)N(CC(=O)Nc2sc(-c3ccccc3)cc2C(=O)OCC)C1=O (configuration not stated)	H69AR inhibit 34, Fibroblast inh 22, HUVEC prolif 384 22
CC(=O)c1cccc(NC(=O)Nc2ccc3c(c2)N(C)C(=O)CS3)c1	H69AR inhibit 24.0
CCOc1cc(N2CCOCC2)c(OCC)cc1NS(=O)(=O)c1ccc(Cl)s1	H69AR inhibit 20 (no result: Fibroblast inh)
COC(=O)C1NN=C(C(=O)c2ccc(Cl)cc2)C1c1ccc(OC)cc1 (configuration not stated)	none (no result: H69AR inhibit, Fibroblast inh, HUVEC prolif 384)
Cc1ccc(C2c3c(oc4ccccc4c3=O)C(=O)N2CCCN2CCOCC2)o1 (configuration not stated)	none
CCOC(=O)c1nnc(-c2ccccc2)nc1Sc1c(Cl)cccc1Cl	H69AR inhibit 1.9
COCCn1c(N)c(C(=O)NCC2CCCO2)c2nc3ccccc3nc21 (configuration not stated)	none
CC(/C=N\Nc1nnc2c(n1)[nH]c1c(C)cccc12)=C\c1ccco1	HCT116 PTEN-null 2.4, HCT116 bCat-KO 2.1 (no result: H69AR inhibit, Fibroblast inh, HUVEC prolif 384)
COc1cccc(C(=O)Oc2cc3c4c(c2)C(C)=CC(C)(C)N4C(=O)C3=O)c1	none (no result: H69AR inhibit, Fibroblast inh, HUVEC prolif 384)
Cc1cccc(C)c1NC(=O)CSc1nnc([C@@H]2CCCN2C(=O)OC(C)(C)C)o1	none
COc1ccccc1NC(=O)CN1CCN(C2c3ccccc3-c3ccccc32)CC1	H69AR inhibit 38
O=C(CN1CCCCC1)NC(=O)NCc1ccccc1	none (no result: H69AR inhibit, Fibroblast inh, HUVEC prolif 384)
Cc1ccc(-c2cc(C(F)(F)F)n3nc(C(=O)NCCCn4ccnc4)cc3n2)cc1C	none (no result: H69AR inhibit, Fibroblast inh, HUVEC prolif 384)
C/C(=N\NC(=O)c1ccc([N+](=O)[O-])c(C)c1)c1ccccc1Cl	none (no result: H69AR inhibit, Fibroblast inh, HUVEC prolif 384)
Cc1cc(C)c(C(=O)/C=C/c2cccc3ccccc23)c(=O)[nH]1	HCT116 PTEN-null 2.3, HCT116 bCat-KO 1.5 (no result: H69AR inhibit, Fibroblast inh, HUVEC prolif 384)
O=C(Nc1nc2ccccc2[nH]1)c1ccccc1	H69AR inhibit 32
COC(=O)c1ccc(COc2ccccc2/C=C(\C#N)C(=O)Nc2c(C)cccc2C)cc1	HCT116 PTEN-null 1.8, HCT116 bCat-KO 2.4 (no result: H69AR inhibit, Fibroblast inh, HUVEC prolif 384)
CCC(Sc1nc2cc3c(cc2c(=O)n1Cc1ccco1)OCO3)C(=O)Nc1cccc(OC)c1 (configuration not stated)	H69AR inhibit 11, Fibroblast inh 36, HUVEC prolif 384 4.1, HCT116 PTEN-null 1.7, HCT116 bCat-KO 1.7
Cc1ccccc1NC(=S)NC1CCN(Cc2ccccc2)CC1	none (no result: H69AR inhibit, Fibroblast inh, HUVEC prolif 384)
Cc1ccc(-c2nn(-c3ccccc3)cc2CSC(=N)N)cc1	HCT116 PTEN-null 1.0, HCT116 bCat-KO 1.1 (no result: H69AR inhibit, Fibroblast inh, HUVEC prolif 384)
O=C(O)C(=O)/C(=C\c1cccc2ccccc12)c1ccc2ccccc2n1	H69AR inhibit 18
CC1CC(C)CN(S(=O)(=O)c2ccc(C(=O)NCCCn3ccnc3)cc2)C1 (configuration not stated)	H69AR inhibit 2.7, Fibroblast inh 15
O=C(N/N=C/c1ccc(F)cc1)c1sccc1OCc1ccc(F)cc1	none (no result: H69AR inhibit, Fibroblast inh, HUVEC prolif 384)
Oc1c(Cl)cc(Cl)c2c1NCCC2	H69AR inhibit 4.4
O=C(/C=C/c1ccc(Cl)c(Cl)c1)n1cccn1	H69AR inhibit 10
CC(=O)c1sc(N2C(=O)c3oc4ccccc4c(=O)c3C2c2ccc(C)o2)nc1C (configuration not stated)	H69AR inhibit 9.4 (no result: HCT116 PTEN-null, HCT116 bCat-KO)
